Assay [1] deals with 5-hydroxytryptamine receptor 2A (Rattus norvegicus) (UniProt P14842). Briefly: Displacement of [3H]ketanserin from Sprague-Dawley rat brain cortex serotonin 5-HT2A receptor at 0.00001 uM after 15 mins by liquid scintillation counting. On the technique in general: Loss of bound radioactivity is the signal in a displacement assay; it reports binding, not function.
Assay [2] shares this target. Briefly: Displacement of [3H]ketanserin from Sprague-Dawley rat brain cortex serotonin 5-HT2A receptor at 0.001 uM after 15 mins by liquid scintillation counting.
Assay [3] has as its target T1, Adrenergic receptor alpha-2 (Rattus norvegicus, UniProt P22086+P19328+P22909).
T1 sequence (P22086 whole entry): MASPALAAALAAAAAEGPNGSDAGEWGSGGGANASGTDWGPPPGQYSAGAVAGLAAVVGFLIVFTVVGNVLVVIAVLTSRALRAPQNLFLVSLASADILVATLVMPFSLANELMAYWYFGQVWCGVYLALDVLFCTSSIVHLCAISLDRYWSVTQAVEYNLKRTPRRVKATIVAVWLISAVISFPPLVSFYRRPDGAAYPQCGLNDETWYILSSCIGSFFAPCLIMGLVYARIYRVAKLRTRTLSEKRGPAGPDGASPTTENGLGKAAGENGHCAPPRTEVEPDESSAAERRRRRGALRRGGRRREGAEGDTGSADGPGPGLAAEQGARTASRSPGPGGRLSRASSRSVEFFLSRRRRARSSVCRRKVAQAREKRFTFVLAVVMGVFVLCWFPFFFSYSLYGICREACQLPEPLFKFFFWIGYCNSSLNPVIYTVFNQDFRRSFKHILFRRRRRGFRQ
T1 sequence (P19328 whole entry): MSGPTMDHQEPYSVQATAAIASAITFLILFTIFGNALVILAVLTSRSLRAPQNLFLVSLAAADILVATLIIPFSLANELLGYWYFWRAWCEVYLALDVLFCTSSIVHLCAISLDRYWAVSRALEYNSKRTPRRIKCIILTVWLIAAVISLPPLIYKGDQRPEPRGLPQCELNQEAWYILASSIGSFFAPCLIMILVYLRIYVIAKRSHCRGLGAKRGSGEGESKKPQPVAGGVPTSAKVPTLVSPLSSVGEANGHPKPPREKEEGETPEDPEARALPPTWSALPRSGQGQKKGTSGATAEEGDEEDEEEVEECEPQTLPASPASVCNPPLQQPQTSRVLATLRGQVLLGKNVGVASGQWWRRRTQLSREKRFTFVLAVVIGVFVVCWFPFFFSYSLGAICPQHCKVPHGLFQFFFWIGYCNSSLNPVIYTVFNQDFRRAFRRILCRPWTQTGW
T1 sequence (P22909 whole entry): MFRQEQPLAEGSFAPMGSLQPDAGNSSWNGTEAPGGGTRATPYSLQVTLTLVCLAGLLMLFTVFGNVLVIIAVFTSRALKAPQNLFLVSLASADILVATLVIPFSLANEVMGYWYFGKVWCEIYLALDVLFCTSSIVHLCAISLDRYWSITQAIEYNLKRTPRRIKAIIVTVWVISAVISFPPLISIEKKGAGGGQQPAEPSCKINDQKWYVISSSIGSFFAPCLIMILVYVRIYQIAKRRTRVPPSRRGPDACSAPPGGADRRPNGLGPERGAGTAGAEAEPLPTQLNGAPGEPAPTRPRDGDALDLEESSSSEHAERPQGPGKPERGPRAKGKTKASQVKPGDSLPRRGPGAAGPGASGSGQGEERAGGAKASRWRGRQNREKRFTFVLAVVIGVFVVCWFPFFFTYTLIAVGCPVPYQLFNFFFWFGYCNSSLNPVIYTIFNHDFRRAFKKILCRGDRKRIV
Briefly: Displacement of [3H]yohimbine from rat brain cortex adrenergic alpha2 receptor after 30 mins by liquid scintillation counting. Summed up: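 Cortex homogenized in 5 mM Tris-HCl, 5 mM EDTA pH 7.3, spun three times at 50,000 g, resuspended in 50 mM Tris-HCl, 0.5 mM EDTA pH 7.5. [3H]yohimbine 1 nM final, 10 mg fresh tissue, 30 min at 25 °C. Phentolamine defined nonspecific binding. Ki by Cheng-Prusoff.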

Assay [4] has as its target 5-hydroxytryptamine receptor 2A (Rattus norvegicus) (UniProt P14842). Nature of the assay: Displacement of [3H]ketanserin from Sprague-Dawley rat brain cortex serotonin 5-HT2A receptor at 0.0000001 uM after 15 mins by liquid scintillation counting.
Assay [5] deals with T2, Adrenergic receptor alpha-1 (Rattus norvegicus, UniProt P15823+P23944+P43140).
T2 sequence (P15823 whole entry): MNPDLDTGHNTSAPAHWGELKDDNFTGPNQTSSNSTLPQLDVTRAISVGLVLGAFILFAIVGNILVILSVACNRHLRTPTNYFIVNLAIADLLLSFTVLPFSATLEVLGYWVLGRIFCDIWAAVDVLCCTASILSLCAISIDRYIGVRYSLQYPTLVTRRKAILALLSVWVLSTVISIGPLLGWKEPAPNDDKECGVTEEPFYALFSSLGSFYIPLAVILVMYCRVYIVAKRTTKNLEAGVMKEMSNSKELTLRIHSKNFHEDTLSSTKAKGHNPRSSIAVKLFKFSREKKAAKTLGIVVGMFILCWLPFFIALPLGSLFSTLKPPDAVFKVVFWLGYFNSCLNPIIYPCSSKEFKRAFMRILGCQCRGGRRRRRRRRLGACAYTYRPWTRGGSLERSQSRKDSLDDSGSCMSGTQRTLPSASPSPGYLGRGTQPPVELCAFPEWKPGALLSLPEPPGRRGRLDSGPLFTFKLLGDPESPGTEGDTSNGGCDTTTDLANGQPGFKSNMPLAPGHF
T2 sequence (P23944 whole entry): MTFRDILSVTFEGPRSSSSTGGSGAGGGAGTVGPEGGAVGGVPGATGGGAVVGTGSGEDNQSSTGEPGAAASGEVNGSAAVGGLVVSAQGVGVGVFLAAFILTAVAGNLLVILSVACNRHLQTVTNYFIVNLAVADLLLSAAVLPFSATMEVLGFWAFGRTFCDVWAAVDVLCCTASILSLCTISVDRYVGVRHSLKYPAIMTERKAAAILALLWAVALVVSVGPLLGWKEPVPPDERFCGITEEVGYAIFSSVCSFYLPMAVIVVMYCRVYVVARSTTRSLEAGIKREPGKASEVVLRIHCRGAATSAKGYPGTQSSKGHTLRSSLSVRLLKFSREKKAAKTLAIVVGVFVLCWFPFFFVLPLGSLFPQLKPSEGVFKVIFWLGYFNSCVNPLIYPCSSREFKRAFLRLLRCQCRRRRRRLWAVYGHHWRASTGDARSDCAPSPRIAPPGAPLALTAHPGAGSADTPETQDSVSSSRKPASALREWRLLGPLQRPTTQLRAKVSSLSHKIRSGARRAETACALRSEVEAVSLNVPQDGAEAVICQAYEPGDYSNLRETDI
T2 sequence (P43140 whole entry): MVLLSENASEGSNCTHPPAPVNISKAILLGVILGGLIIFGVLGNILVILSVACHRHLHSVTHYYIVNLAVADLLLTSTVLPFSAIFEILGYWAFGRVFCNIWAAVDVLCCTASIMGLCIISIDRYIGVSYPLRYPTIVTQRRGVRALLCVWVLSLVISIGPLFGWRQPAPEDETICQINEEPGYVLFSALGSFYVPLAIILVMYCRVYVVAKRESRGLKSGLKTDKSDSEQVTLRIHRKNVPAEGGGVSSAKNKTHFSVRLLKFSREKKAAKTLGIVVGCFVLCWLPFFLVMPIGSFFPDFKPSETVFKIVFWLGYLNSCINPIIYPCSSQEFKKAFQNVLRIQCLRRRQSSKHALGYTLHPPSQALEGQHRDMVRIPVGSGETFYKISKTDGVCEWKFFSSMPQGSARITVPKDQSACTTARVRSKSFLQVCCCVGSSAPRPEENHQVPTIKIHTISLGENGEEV
Briefly: Displacement of [3H]prazosin from rat brain cortex adrenergic alpha1 receptor after 30 mins by liquid scintillation counting. The method, boiled down: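 Brain cortex homogenized in 50 mM Tris-HCl pH 7.2, spun twice at 50,000 g, resuspended in Tris-HCl pH 7.4. 0.4 nM [3H]prazosin final, 10 mg fresh tissue, 30 min at 25 °C. Nonspecific binding with phentolamine. GF/B filtration. Ki by Cheng-Prusoff from six-point triplicate curves.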

In assay [6] the target is T3, 5-hydroxytryptamine receptor 2C (Rattus norvegicus, UniProt P08909).
T3 sequence (P08909 whole entry): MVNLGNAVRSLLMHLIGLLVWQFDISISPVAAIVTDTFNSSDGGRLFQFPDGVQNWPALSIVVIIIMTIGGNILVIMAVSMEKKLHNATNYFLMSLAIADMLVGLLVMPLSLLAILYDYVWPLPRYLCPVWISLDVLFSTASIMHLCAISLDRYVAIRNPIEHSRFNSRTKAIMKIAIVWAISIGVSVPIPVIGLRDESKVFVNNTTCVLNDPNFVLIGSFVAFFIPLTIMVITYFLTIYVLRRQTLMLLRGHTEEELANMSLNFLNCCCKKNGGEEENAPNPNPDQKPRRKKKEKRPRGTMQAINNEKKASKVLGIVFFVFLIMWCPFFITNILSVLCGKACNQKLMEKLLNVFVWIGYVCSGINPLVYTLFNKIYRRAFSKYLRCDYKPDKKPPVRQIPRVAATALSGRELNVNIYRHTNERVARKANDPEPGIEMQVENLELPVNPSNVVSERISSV
Briefly: Displacement of [3H]mesulergine from Sprague-Dawley rat brain cortex serotonin 5-HT2C receptor after 15 mins by liquid scintillation counting in presence of 5-HT2A blocker, spiperone. Summed up:
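Male Sprague-Dawley rat frontal cortex membranes (Tris-HCl/EDTA/MgCl2 pH 7.4, ascorbate, pargyline). 100 nM spiperone in all tubes to block 5-HT2A sites. Mianserin defined nonspecific binding. 15 min at 37 °C, PEI-soaked glass fibre filtration. Six compound concentrations in triplicate. Ki by Cheng-Prusoff.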

The target of assay [7] is D(2) dopamine receptor (Rattus norvegicus, UniProt P61169). Briefly: Displacement of [3H]spiperone from rat corpora striatum dopamine D2 receptor after 15 mins by liquid scintillation counting. Summed up:
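Corpora striata membranes in Tris-HCl buffer containing NaCl, KCl, CaCl2, MgCl2, ascorbic acid and pargyline. [3H]spiperone 0.4 nM final, 3 mg fresh tissue, incubated 15 min at 37 °C. GF/B filtration, scintillation counting. Six concentrations in triplicate. IC50 converted to Ki via Cheng-Prusoff.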

The target of assay [8] is 5-hydroxytryptamine receptor 2A (Rattus norvegicus, UniProt P14842). Nature of the assay: Displacement of [3H]ketanserin from Sprague-Dawley rat brain cortex serotonin 5-HT2A receptor after 15 mins by liquid scintillation counting. As to conditions: read-out: Ki; call rule not given here. The method, boiled down: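 Male Sprague-Dawley rat frontal cortex membranes in 50 mM Tris-HCl, 0.5 mM EDTA, 10 mM MgCl2 pH 7.4, with 0.1% ascorbate and pargyline. 0.4 nM [3H]ketanserin, 5 mg wet tissue, 15 min at 37 °C. Filtered on PEI-soaked glass fibre. Six compound concentrations in triplicate. IC50 converted to Ki by Cheng-Prusoff.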

The target in assay [9] is T4, 5-hydroxytryptamine receptor 1A (Rattus norvegicus, UniProt P19327).
T4 sequence (P19327 whole entry): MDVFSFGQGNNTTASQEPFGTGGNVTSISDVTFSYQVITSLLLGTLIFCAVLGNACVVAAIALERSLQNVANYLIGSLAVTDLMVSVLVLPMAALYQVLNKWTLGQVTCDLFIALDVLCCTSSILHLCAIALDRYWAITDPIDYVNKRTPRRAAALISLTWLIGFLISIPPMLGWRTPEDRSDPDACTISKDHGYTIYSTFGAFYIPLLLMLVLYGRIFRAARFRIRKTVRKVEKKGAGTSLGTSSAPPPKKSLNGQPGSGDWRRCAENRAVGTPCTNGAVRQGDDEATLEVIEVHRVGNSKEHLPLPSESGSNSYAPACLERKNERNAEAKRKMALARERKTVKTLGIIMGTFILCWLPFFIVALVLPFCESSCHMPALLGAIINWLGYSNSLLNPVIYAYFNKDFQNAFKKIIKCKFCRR
Briefly: Displacement of [3H]-8-OH-DPAT from Sprague-Dawley rat brain cortex serotonin 5-HT1A receptor after 30 mins by liquid scintillation counting. As to conditions: read-out: Ki. The method, boiled down:
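Male Sprague-Dawley rat (180-220 g) cerebral cortex homogenized in 50 mM Tris-HCl pH 7.7, spun 50,000 g. [3H]-8-OH-DPAT 0.1 nM final, 30 min at 37 °C, GF/B filtration. Test compounds in ethanol or 5% DMSO, six concentrations in triplicate. IC50 by curve fitting, Ki by Cheng-Prusoff using Scatchard-derived KD.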

Assay [10] deals with D(1A) dopamine receptor (Rattus norvegicus, UniProt P18901). Nature of the assay: Displacement of [3H]SCH-23390 from rat corpora striatum dopamine D1 receptor after 15 mins by liquid scintillation counting. Summed up:
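Rat corpora striata homogenized in 50 mM Tris-HCl pH 7.7, spun twice at 50,000 g. Resuspended in Tris-HCl with NaCl, KCl, CaCl2, MgCl2, ascorbic acid and pargyline. 0.4 nM [3H]SCH-23390 final, 3 mg fresh tissue, 15 min at 37 °C. Nonspecific binding with piflutixol. Ki by Cheng-Prusoff from triplicate six-point curves.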

Where only a bound is given, the exact number is not on record here.

We go through two compounds from ChEMBL document CHEMBL1926621, “New potent 5-HT(2A) receptor ligands containing an N'-cyanopicolinamidine nucleus: Synthesis and in vitro pharmacological evaluation” (Eur J Med Chem, 2012).

For orientation: inhibition means the share of the control response that was lost under treatment. High values mean a response far below the control, low ones a response near the control. The term Ki denotes a dissociation constant, usually derived from enzyme kinetics or from competition with a known ligand.

Sequence of 5-hydroxytryptamine receptor 2A (Rattus norvegicus) (P14842 whole entry): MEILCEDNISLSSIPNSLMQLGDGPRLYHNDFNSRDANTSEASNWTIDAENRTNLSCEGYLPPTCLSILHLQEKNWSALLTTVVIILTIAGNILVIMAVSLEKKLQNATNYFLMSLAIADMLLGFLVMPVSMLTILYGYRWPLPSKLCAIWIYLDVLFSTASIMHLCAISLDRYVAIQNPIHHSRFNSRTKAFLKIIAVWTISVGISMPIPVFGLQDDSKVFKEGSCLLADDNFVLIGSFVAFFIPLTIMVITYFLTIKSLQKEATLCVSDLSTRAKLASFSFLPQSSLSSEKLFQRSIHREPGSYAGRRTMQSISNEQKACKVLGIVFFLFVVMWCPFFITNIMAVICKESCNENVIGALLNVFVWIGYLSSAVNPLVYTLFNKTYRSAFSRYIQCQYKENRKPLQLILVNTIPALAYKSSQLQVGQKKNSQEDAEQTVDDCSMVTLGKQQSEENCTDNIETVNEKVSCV
Sequence of D(2) dopamine receptor (P61169 whole entry): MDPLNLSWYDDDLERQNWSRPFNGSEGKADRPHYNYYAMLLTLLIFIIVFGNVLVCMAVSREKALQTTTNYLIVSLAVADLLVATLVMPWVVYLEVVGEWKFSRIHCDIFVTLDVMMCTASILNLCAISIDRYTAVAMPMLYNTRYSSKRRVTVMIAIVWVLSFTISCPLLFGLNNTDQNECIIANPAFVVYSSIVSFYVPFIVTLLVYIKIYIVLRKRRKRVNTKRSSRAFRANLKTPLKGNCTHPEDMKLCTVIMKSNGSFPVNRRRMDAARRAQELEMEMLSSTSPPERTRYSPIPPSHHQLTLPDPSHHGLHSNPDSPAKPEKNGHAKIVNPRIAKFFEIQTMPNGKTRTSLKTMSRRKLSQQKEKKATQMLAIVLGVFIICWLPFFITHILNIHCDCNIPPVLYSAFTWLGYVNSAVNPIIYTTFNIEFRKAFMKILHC
Sequence of 5-hydroxytryptamine receptor 2A (P14842 whole entry): as the sequence (P14842 whole entry) above
Sequence of D(1A) dopamine receptor (P18901 whole entry): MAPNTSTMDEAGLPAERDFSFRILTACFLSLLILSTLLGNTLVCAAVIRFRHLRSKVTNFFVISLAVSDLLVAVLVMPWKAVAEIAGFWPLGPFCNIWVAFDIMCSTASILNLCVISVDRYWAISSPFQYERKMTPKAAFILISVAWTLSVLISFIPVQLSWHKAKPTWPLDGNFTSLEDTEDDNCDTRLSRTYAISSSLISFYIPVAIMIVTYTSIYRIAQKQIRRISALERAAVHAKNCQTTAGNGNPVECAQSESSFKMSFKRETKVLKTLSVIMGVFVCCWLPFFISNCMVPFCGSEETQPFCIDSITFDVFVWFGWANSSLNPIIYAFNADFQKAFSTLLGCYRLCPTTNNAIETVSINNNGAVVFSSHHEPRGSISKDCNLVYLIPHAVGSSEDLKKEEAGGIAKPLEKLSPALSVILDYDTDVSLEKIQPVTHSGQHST

In the case of `N#C/N=C(\NCCCN1CCN(c2cccc(Cl)c2)CC1)c1ccccn1`, the inhibition was 68.8% in assay [1], 95.1% in assay [2] and 45.3% in assay [4]. Moreover, the Ki is given as 1360 nM in [3] and 174 nM in assay [5].

With `N#C/N=C(\NCCCN1CCN(Cc2ccc3c(c2)OCO3)CC1)c1ccccn1`, the inhibition constant Ki result was “Not Active” in assay [6]; “Not Active” in assay [7]; 51.8 nM in assay [8]; 964 nM in assay [3]; more than 10000 nM in [9]; “Not Active” in [10].
